System: U2OS
Assay: Multiplex assay against U2OS
Format: toxicity, cell-based
Details: human
How it was run: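 Values for tubulin, mitochondrial-mass and membrane-permeability phenotypes are per cents of cells with healthy nuclei. These cells were identified by CellPathfinder machine-learning gating of live cells that had been stained at seeding with Hoechst33342, BioTracker Green Microtubule Cytoskeleton Dye, MitoTracker Red and Annexin V Alexa Fluor 680 and imaged on a CQ1 microscope at 37°C and 5% CO2 after compound addition. The gating first set Hoechst high-intensity objects apart from normal cells, then split normal cells into healthy, pyknosed or fragmented nuclei, and pyknosed cells into mitotic or apoptotic.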

[1] = 12 h, 1 µM, compound concentration 1 uM, replicate 1
[2] = 12 h, 1 µM, compound concentration 1 uM, replicate 2
[3] = 12 h, 10 µM, compound concentration 10 uM, replicate 1
[4] = 12 h, 10 µM, compound concentration 10 uM, replicate 2
[5] = 24 h, 1 µM, compound concentration 1 uM, replicate 1
[6] = 24 h, 1 µM, compound concentration 1 uM, replicate 2
[7] = 24 h, 10 µM, compound concentration 10 uM, replicate 1
[8] = 24 h, 10 µM, compound concentration 10 uM, replicate 2

C=CC(=O)Nc1cc2c(Nc3ccc(F)c(Cl)c3)ncnc2cc1OCCCN1CCOCC1.Cl.Cl [CANERTINIB DIHYDROCHLORIDE]
Population Apoptotic (%) [1]: 91% | Population Fragmented Nuclei (%) [1]: 16% | Population Healthy Nuclei (%) [1]: 0% | Population Hoechst High Intensity Objects (%) [1]: 5% | Population Membrane Permeable-Phenotype (%) [1]: 0% | Population Mitochondria Different-Phenotype (%) [1]: 100% | Population Mitotic Cells (%) [1]: 8% | Population Normal (%) [1]: 94% | Population Pyknosed Nuclei (%) [1]: 83% | Population Tubulin-Different-Phenotype (%) [1]: 100% | Total Cell Count [1]: 137 | Population Apoptotic (%) [2]: 95% | Population Fragmented Nuclei (%) [2]: 10% | Population Healthy Nuclei (%) [2]: 4% | Population Hoechst High Intensity Objects (%) [2]: 20% | Population Membrane Permeable-Phenotype (%) [2]: 100% | Population Mitotic Cells (%) [2]: 5% | Population Normal (%) [2]: 79% | Population Pyknosed Nuclei (%) [2]: 85% | Total Cell Count [2]: 88 | Population Apoptotic (%) [3]: 22% | Population Fragmented Nuclei (%) [3]: 5% | Population Healthy Nuclei (%) [3]: 87% | Population Hoechst High Intensity Objects (%) [3]: 2% | Population Membrane Permeable-Phenotype (%) [3]: 38% | Population Mitochondria Different-Phenotype (%) [3]: 11% | Population Mitotic Cells (%) [3]: 77% | Population Normal (%) [3]: 97% | Population Pyknosed Nuclei (%) [3]: 6% | Population Tubulin-Different-Phenotype (%) [3]: 17% | Total Cell Count [3]: 142 | Population Apoptotic (%) [4]: 33% | Population Fragmented Nuclei (%) [4]: 12% | Population Healthy Nuclei (%) [4]: 81% | Population Hoechst High Intensity Objects (%) [4]: 10% | Population Membrane Permeable-Phenotype (%) [4]: 24% | Population Mitochondria Different-Phenotype (%) [4]: 22% | Population Mitotic Cells (%) [4]: 66% | Population Normal (%) [4]: 89% | Population Pyknosed Nuclei (%) [4]: 5% | Population Tubulin-Different-Phenotype (%) [4]: 14% | Total Cell Count [4]: 122 | Population Apoptotic (%) [5]: 99% | Population Fragmented Nuclei (%) [5]: 8% | Population Healthy Nuclei (%) [5]: 4% | Population Hoechst High Intensity Objects (%) [5]: 13% | Population Membrane Permeable-Phenotype (%) [5]: 100% | Population Mitochondria Different-Phenotype (%) [5]: 100% | Population Mitotic Cells (%) [5]: 0% | Population Normal (%) [5]: 86% | Population Pyknosed Nuclei (%) [5]: 87% | Population Tubulin-Different-Phenotype (%) [5]: 100% | Total Cell Count [5]: 137 | Population Apoptotic (%) [6]: 100% | Population Fragmented Nuclei (%) [6]: 14% | Population Healthy Nuclei (%) [6]: 5% | Population Hoechst High Intensity Objects (%) [6]: 21% | Population Normal (%) [6]: 78% | Population Pyknosed Nuclei (%) [6]: 79% | Total Cell Count [6]: 85 | Population Apoptotic (%) [7]: 70% | Population Fragmented Nuclei (%) [7]: 5% | Population Hoechst High Intensity Objects (%) [7]: 3% | Population Mitochondria Different-Phenotype (%) [7]: 11% | Population Mitotic Cells (%) [7]: 29% | Population Normal (%) [7]: 96% | Population Pyknosed Nuclei (%) [7]: 9% | Population Tubulin-Different-Phenotype (%) [7]: 9% | Total Cell Count [7]: 186 | Population Apoptotic (%) [8]: 42% | Population Fragmented Nuclei (%) [8]: 9% | Population Healthy Nuclei (%) [8]: 84% | Population Hoechst High Intensity Objects (%) [8]: 8% | Population Membrane Permeable-Phenotype (%) [8]: 20% | Population Mitochondria Different-Phenotype (%) [8]: 23% | Population Mitotic Cells (%) [8]: 57% | Population Normal (%) [8]: 91% | Population Pyknosed Nuclei (%) [8]: 5% | Population Tubulin-Different-Phenotype (%) [8]: 19% | Total Cell Count [8]: 135
